Reference: ChEMBL document CHEMBL4765459, “Synthesis and bioactivity of phenyl substituted furan and oxazole carboxylic acid derivatives as potential PDE4 inhibitors” (Eur J Med Chem, 2020)

What was measured:
[1] = biological target: 3',5'-cyclic-AMP phosphodiesterase 4D (Homo sapiens, UniProt Q08499); test: Inhibition of human U-937 cells derived PDE4D using [3H] cAMP as substrate measured after 30 mins
How it was run: (§1)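 Enzyme from human monocyte-derived U937 cells, stored at −20 °C and diluted in triple-distilled water containing BSA. Substrate was [3H]cAMP (300,000 dpm/assay) in 100 mmol/L Tris-HCl pH 8.0 with 5 mmol/L EGTA. Compound added in DMSO. Incubation 30 min at 30 °C. Duplicates run at several compound concentrations.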

[2] = biological target: T1, 3',5'-cyclic-AMP phosphodiesterase 4B (Homo sapiens, UniProt Q07343); test: Inhibition of human U-937 cells derived PDE4B using [3H] cAMP as substrate measured after 30 mins; how it was run: as §1
[3] = biological target: T1, 3',5'-cyclic-AMP phosphodiesterase 4B; test: Inhibition of PDE4B in human PBMC assessed as reduction in LPS-induced TNFalpha release preincubated for 30 mins followed by LPS stimulation and measured after 18 hrs by TR-FRET assay
How it was run: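 Human PBMCs from buffy coats, blood first diluted 1:1 with saline, isolated on Lymphoprep. Compound pre-incubation 30 min, then LPS stimulation for 18 h. IC50 reported.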

Homo sapiens = organism: Homo sapiens; test: Selectivity ratio of IC50 for inhibition of human U937 cells derived PDE4D to inhibition of human U937 cells derived PDE4B
Mus musculus = test: Antiinflammatory activity in LPS induced Swiss albino mouse model of sepsis assessed as inhibition of TNFalpha production at 10 mg/kg, po preincubated for 30 mins followed by LPS stimulation and measured after 90 mins by ELISA relative to control; format: functional; settings: 2 h, time 120 min
How it was run: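 Female Swiss albino mice, weight-matched, n = 6 per group, fasted 20 h with water available. Oral dosing in 0.5% Tween 80 / 0.25% sodium carboxymethylcellulose, with vehicle-only controls. 500 µg E. coli LPS (B4) in phosphate buffer given i.p. 30 min later. Retro-orbital bleed 90 min after LPS. Serum spun 4000 rpm for 20 min, held at 4 °C overnight, then TNF-α measured by mouse ELISA kit.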

Rattus norvegicus = test: Antiinflammatory activity in LPS induced Sprague-Dawley rat model of asthma and COPD assessed as inhibition of neutrophilia at 10 mg/kg, po preincubated for 30 mins followed by LPS stimulation and measured after 6 hrs relative to control; format: functional; settings: time 6.5 hrs
How it was run: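 Male Sprague Dawley rats, acclimatized one week and randomized by body weight, n = 6 per group. Compound given orally, suspended in 0.25% sodium carboxymethylcellulose, half an hour before LPS exposure. Bronchoalveolar lavage done 6 h after LPS. Total cell count and differential leukocyte count compared with control.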

T1 sequence (Q07343 whole entry): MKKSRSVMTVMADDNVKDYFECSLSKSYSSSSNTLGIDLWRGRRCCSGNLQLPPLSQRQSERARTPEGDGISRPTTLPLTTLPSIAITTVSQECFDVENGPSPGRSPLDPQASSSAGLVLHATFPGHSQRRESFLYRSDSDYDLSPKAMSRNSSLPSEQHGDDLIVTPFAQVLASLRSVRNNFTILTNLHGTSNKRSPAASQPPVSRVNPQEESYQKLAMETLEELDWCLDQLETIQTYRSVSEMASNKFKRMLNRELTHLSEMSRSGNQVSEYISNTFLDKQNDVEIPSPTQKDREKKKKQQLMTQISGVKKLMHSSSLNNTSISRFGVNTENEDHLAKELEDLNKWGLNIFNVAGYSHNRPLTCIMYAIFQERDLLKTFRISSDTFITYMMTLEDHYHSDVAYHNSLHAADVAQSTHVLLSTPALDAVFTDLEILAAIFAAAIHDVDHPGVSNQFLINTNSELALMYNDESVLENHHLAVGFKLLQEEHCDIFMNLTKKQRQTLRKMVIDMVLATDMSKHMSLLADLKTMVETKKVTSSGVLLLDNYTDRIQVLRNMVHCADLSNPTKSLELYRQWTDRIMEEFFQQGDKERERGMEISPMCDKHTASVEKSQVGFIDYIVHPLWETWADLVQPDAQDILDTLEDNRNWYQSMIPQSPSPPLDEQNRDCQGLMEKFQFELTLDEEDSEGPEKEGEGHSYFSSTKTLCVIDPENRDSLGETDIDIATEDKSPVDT
Chain of 3',5'-cyclic-AMP phosphodiesterase 4D (Q08499 whole entry): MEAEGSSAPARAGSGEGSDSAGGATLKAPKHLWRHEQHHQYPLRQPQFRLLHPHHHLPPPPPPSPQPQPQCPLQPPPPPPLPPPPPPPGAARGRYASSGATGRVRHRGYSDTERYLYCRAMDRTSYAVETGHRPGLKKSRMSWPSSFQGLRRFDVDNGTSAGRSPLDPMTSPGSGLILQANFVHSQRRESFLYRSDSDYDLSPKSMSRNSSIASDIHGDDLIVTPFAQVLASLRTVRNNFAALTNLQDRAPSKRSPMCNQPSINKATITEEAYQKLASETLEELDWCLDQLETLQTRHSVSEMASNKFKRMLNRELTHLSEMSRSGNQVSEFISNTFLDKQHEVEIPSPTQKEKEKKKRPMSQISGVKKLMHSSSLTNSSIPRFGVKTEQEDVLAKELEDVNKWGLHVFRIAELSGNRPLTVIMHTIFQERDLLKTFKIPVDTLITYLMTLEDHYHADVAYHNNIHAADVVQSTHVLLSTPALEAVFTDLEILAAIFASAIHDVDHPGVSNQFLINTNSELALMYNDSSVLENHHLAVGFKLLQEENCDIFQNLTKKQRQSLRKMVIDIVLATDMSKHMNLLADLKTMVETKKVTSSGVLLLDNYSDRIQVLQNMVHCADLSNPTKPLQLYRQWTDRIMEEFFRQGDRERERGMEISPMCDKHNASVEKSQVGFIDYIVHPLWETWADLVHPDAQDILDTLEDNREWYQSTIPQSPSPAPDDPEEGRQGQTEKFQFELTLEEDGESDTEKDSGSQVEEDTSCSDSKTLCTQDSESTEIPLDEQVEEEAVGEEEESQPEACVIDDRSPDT

IC50 [1] [µM] | IC50 [2] [µM] | IC50 [3] [µM] | Ratio IC50 (Homo sapiens) | Structure (SMILES) | inhibition in vivo at 10 mg/kg (Mus musculus) [%] | inhibition in vivo at 10 mg/kg (Rattus norvegicus) [%]
26.8 | 3.6 | 27.2 | 7.44 | N#C/N=C1/SCCN1C(=O)c1coc(-c2ccc(Cl)cc2)n1 |  | 
121 | 20.1 | 53.9 | 6.04 | Cc1ccc(-c2ccc(CN3CCS/C3=N/C#N)o2)cc1 |  | 
 | 40.3 | 101 |  | N#C/N=C1/SCCN1C(=O)c1coc(-c2ccccc2Cl)n1 |  | 
66.9 | 9.2 | 35.2 | 7.27 | Cc1ccc(-c2nc(C(=O)N3CCS/C3=N/C#N)co2)cc1 |  | 
15.7 | 1.4 | 11.8 | 11.2 | COc1ccc(-c2nc(C(=O)N3CCS/C3=N/C#N)co2)cc1 | 52.6 | 42.1
58.3 | 15.7 | 44.2 | 3.71 | N#C/N=C1/SCCN1Cc1ccc(-c2ccc(Cl)cc2)o1 |  | 
 | 27.6 | 64.3 |  | N#C/N=C1/SCCN1C(=O)c1coc(-c2cccc(F)c2)n1 |  | 
 | 46.7 | 131 |  | N#C/N=C1/SCCN1C(=O)c1coc(-c2ccc(Br)cc2)n1 |  | 
54.3 | 12.5 | 41.3 | 4.34 | Cc1ccc(-c2ccc(C(=O)N3CCS/C3=N/C#N)o2)cc1 |  | 
18.7 | 2.8 | 15.3 | 6.68 | COc1ccc(-c2ccc(C(=O)N3CCS/C3=N/C#N)o2)cc1 | 40.5 | 33.8
160 | 45.7 | 82.3 | 3.49 | N#C/N=C1/SCCN1Cc1ccc(-c2c(F)cccc2F)o1 |  | 
 | 71.2 | 142 |  | N#C/N=C1/SCCN1C(=O)c1coc(-c2ccccc2)n1 |  | 
88.6 | 22.1 | 60.1 | 4.01 | N#C/N=C1/SCCN1C(=O)c1ccc(-c2c(F)cccc2F)o1 |  | 
 | 162 | 199 |  | N#C/N=C1/SCCN1Cc1ccc(-c2ccccc2)o1 |  | 
99.8 | 29.4 | 74.3 | 3.39 | N#C/N=C1/SCCN1C(=O)c1ccc(-c2cccc(Cl)c2)o1 |  | 
 | 37.8 | 72.6 |  | N#C/N=C1/SCCN1C(=O)c1ccc(-c2cccc(F)c2)o1 |  | 
 | 52.8 | 92.8 |  | N#C/N=C1/SCCN1C(=O)c1coc(-c2ccccc2F)n1 |  | 

IC50 [1] [µM] | IC50 [2] [µM] | IC50 [3] [µM] | Ratio IC50 (Homo sapiens) | Structure (SMILES) | inhibition in vivo at 10 mg/kg (Mus musculus) [%] | inhibition in vivo at 10 mg/kg (Rattus norvegicus) [%]
 | 59.7 | 89.5 |  | N#C/N=C1/SCCN1Cc1ccc(-c2cccc(F)c2)o1 |  | 
 | 85.6 | 121 |  | N#C/N=C1/SCCN1Cc1ccc(-c2ccccc2F)o1 |  | 
 | 111 | 170 |  | N#C/N=C1/SCCN1C(=O)c1ccc(-c2ccccc2)o1 |  | 
 |  |  |  | COc1ccc(C2CNC(=O)C2)cc1OC1CCCC1 (stereo not drawn) [ROLIPRAM] | 45.3 | 36.8
55.7 | 11.3 | 29.8 | 4.93 | N#C/N=C1/SCCN1C(=O)c1ccc(-c2ccc(F)cc2)o1 |  | 
45.9 | 6.8 | 22.1 | 6.75 | N#C/N=C1/SCCN1C(=O)c1coc(-c2ccc(F)cc2)n1 |  | 
98.7 | 16.3 | 49.3 | 6.06 | N#C/N=C1/SCCN1C(=O)c1coc(-c2c(F)cccc2F)n1 |  | 
32.8 | 9.6 | 36.8 | 3.42 | COc1ccc(-c2ccc(CN3CCS/C3=N/C#N)o2)cc1 | 31.2 | 28.7
 | 49.6 | 139 |  | N#C/N=C1/SCCN1C(=O)c1ccc(-c2ccc(Br)cc2)o1 |  | 
 | 62.4 | 110 |  | N#C/N=C1/SCCN1C(=O)c1ccc(-c2ccccc2F)o1 |  | 
26.4 | 6.6 | 35.6 | 4 | N#C/N=C1/SCCN1C(=O)c1ccc(-c2ccc(Cl)cc2)o1 |  | 
111 | 18.9 | 45.8 | 5.85 | N#C/N=C1/SCCN1Cc1ccc(-c2ccc(F)cc2)o1 |  | 
 | 62.8 | 89.7 |  | N#C/N=C1/SCCN1Cc1ccc(-c2cccc(Cl)c2)o1 |  | 
 | 62.8 | 123 |  | N#C/N=C1/SCCN1C(=O)c1ccc(-c2ccccc2Cl)o1 |  | 
102 | 18.1 | 62.5 | 5.66 | N#C/N=C1/SCCN1C(=O)c1coc(-c2cccc(Cl)c2)n1 |  | 
 | 52.7 | 156 |  | N#C/N=C1/SCCN1Cc1ccc(-c2ccc(Br)cc2)o1 |  | 
 | 102 | 149 |  | N#C/N=C1/SCCN1Cc1ccc(-c2ccccc2Cl)o1 |  | 
